# Reference: ChEMBL document CHEMBL4706504, “Hit-to-lead optimization of a latency-associated nuclear antigen inhibitor against Kaposi's sarcoma-associated herpesvirus infections” (Eur J Med Chem, 2020)
# Calls of active or inactive are those of the source. The calls are words filed in the database; no cut-off is given here.
# Assays:
# [1] = (§1) Inhibition of Kaposi's sarcoma herpesvirus C-terminal His-tagged oligomerization deficient LANA DBD (1008 to 1146 residues) K1055E/K1138S/K1140D/K1141D/R1039Q/R1040Q/A1121E/K1109A/D1110A mutant expressed in Escherichia coli BL21(DE3) assessed as inhibition of LANA interaction with fluorescently-labelled viral DNA LBS2 probe preincubated with LANA-DBD for 60 mins followed by addition of DNA probe and measured after 90 mins by flourescence polarization assay; design: species or system Human gammaherpesvirus 8
# How it was run: (§2)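 FP competition of DNA binding, using the oligomerization-deficient LANA DBD mutant (aa 1008-1146, nine point mutations). Probes were LBS1, LBS2 or LBS3. Values are IC50 from the average of duplicates ± standard deviation.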
# [2] = tested on: Human gammaherpesvirus 8; test: (§3) Inhibition of Kaposi's sarcoma herpesvirus C-terminal His-tagged oligomerization deficient LANA DBD (1008 to 1146 residues) K1055E/K1138S/K1140D/K1141D/R1039Q/R1040Q/A1121E/K1109A/D1110A mutant expressed in Escherichia coli BL21(DE3) assessed as inhibition of LANA interaction with 5'-Dy682-labeled viral DNA LBS1 probe at 500 uM preincubated with LANA-DBD for 60 mins followed by addition of DNA probe and measured after 30 mins by Electrophoretic mobility shift assay; conditions: time 90.0 min
# [3] = tested on: Human gammaherpesvirus 8; test: as §1, with “LBS2 probe at 500 uM preincubated with” for “LBS2 probe preincubated with”; conditions: time 150.0 min
# [4] = tested on: Human gammaherpesvirus 8; test: (§4) Inhibition of Kaposi's sarcoma herpesvirus wild type LANA CTD (934 to 1162 residues) expressed in Escherichia coli BL21 (DE3) assessed as inhibition of LANA interaction with 5'-Dy682-labeled viral DNA LBS1 probe at 250 uM preincubated with LANA CTD for 60 mins followed by addition of DNA probe and measured after 30 mins by Electrophoretic mobility shift assay; conditions: time 90.0 min
# [5] = as §1, with “LBS1” for “LBS2”; design: species or system Human gammaherpesvirus 8; how it was run: as §2
# [6] = as §1, with “LBS3” for “LBS2”; design: species or system Human gammaherpesvirus 8; how it was run: as §2
# [7] = tested on: Human gammaherpesvirus 8; test: Inhibition of Kaposi's sarcoma herpesvirus C-terminal His-tagged oligomerization deficient LANA DBD (1008 to 1146 residues) K1055E/K1138S/K1140D/K1141D/R1039Q/R1040Q/A1121E/K1109A/D1110A mutant expressed in Escherichia coli BL21(DE3) assessed as inhibition of LANA interaction with 5'-Dy682-labeled …; conditions: dose 250.0 µM, time 90.0 min
# [8] = as §4, with “probe” for “probe at 250 uM”; design: species or system Human gammaherpesvirus 8
# How it was run: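 GST-tagged KSHV LANA CTD (aa934-1162), wild type and unmutated, binding an LBS1 probe in EMSA. Compounds were first screened at a single fixed final concentration, then run in a dose-response EMSA. LANA-DNA complex (upper) band intensities were normalized to 0-100% inhibition. IC50 came from a four-parameter dose-response fit.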
# [9] = as §3, with “probe” for “probe at 500 uM”; design: species or system Human gammaherpesvirus 8
# [10] = tested on: Human gammaherpesvirus 8; test: as §3, with “LBS1+2+3” for “LBS1”, “125” for “500”; conditions: time 90.0 min
# How it was run: (§5)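 EMSA with the LANA DBD mutant as a dose-dependent test against higher-order complexes. Combined probes were LBS1+2 and LBS2+1+3. Inhibition was judged from loss of the LANA-DNA complex band.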
# [11] = tested on: Human gammaherpesvirus 8; test: Binding affinity to Kaposi's sarcoma herpesvirus C-terminal His-tagged oligomerization deficient LANA DBD (1008 to 1146 residues) K1055E/K1138S/K1140D/K1141D/R1039Q/R1040Q/A1121E/K1109A/D1110A mutant expressed in Escherichia coli BL21(DE3) at 500 uM by STD-NMR analysis
# [12] = tested on: Human gammaherpesvirus 8; test: as §3, with “LBS1+2” for “LBS1”, “62.5” for “500”; conditions: time 90.0 min; how it was run: as §5
structure (smiles),measurement,setting,value
O=C(O)c1ccc(-c2cn(-c3cncc(-c4ccc(F)c(F)c4)c3)nn2)cc1,IC50,[1],> 250 µM
O=C(O)c1ccc(-c2cn(-c3cncc(-c4cccc(O)c4)c3)nn2)cc1,IC50,[1],153 µM
same,inhibition,[2],20%
O=C(O)c1cccc(-c2cn(-c3cccnc3)nn2)c1,IC50,[1],> 250 µM
O=C(O)c1ccc(-c2cn(-c3ccc(Oc4ccccc4)cc3)nn2)cc1,inhibition,[3],inactive
COc1ccccc1-c1cncc(-n2cc(-c3ccc(C(=O)O)cc3)nn2)c1,inhibition,[3],inactive
O=C(O)c1ccc(-c2cn(-c3cnccc3Cl)nn2)cc1,IC50,[1],29 µM
same,inhibition,[2],94%
Cc1cc(Oc2cccc(F)c2)ncc1-n1cc(-c2ccc(C(=O)O)cc2)nn1,IC50,[1],122 µM
same,inhibition,[2],inactive
CC(=O)Nc1ccc(-c2cn(-c3cccnc3)nn2)cc1,inhibition,[3],inactive
CNc1ccc(-n2cc(-c3ccc(C(=O)O)cc3)nn2)cn1,inhibition,[3],inactive
COC(=O)c1ccc(-c2cn(-c3cccnc3)nn2)cc1,inhibition,[3],inactive
O=C(O)c1ccc(-c2cn(-c3cncc(-c4ccccc4)c3Cl)nn2)cc1,inhibition,[4],inactive
same,IC50,[5],55 µM
same,IC50,[1],38 µM
same,IC50,[6],45 µM
same,inhibition,[2],100%
same,inhibition,[7],inactive
Cc1cc(Oc2ccccc2F)ncc1-n1cc(-c2ccc(C(=O)O)cc2)nn1,IC50,[1],64 µM
same,inhibition,[2],inactive
Cc1cc(-c2ccccc2)ncc1-n1cc(-c2ccc(C(=O)O)cc2)nn1,IC50,[1],36 µM
same,inhibition,[2],36%
Cc1ccncc1-n1cc(-c2ccc(C(=O)O)cc2)nn1,IC50,[1],86 µM
same,inhibition,[2],39%
O=C(O)c1ccc(-c2cn(-c3cnc4ccccc4c3)nn2)cc1,IC50,[1],70 µM
same,inhibition,[2],61%
Cc1cc(Cl)ncc1-n1cc(-c2ccc(C(=O)O)cc2)nn1,IC50,[1],> 250 µM
O=C(O)c1ccc(-c2cn(-c3ccc(Nc4ccccc4)nc3)nn2)cc1,IC50,[1],110 µM
same,inhibition,[2],29%
Cc1cnccc1-n1cc(-c2ccc(C(=O)O)cc2)nn1,inhibition,[3],inactive
O=C(O)c1ccc(-c2cn(-c3cncc4ccccc34)nn2)cc1,IC50,[1],33 µM
same,inhibition,[2],96%
N#Cc1ccc(-n2cc(-c3ccc(C(=O)O)cc3)nn2)cn1,IC50,[1],52 µM
same,inhibition,[2],inactive
O=C(O)c1ccc(-c2cn(-c3cncc(-c4ccccc4)c3)nn2)cc1,IC50,[1],> 250 µM
Cc1ccc(-c2cncc(-n3cc(-c4ccc(C(=O)O)cc4)nn3)c2)cc1C,inhibition,[3],inactive
N#Cc1ccc(-c2cn(-c3cccnc3)nn2)cc1,IC50,[1],> 250 µM
O=C(O)c1ccc(-c2cn(-c3cccnc3)nn2)cc1,inhibition,[4],inactive
same,IC50,[5],20 µM
same,IC50,[8],435 µM
same,IC50,[1],17 µM
same,IC50,[6],19 µM
same,inhibition,[2],82%
same,IC50,[9],426 µM
NC(=O)c1ccc(-c2cn(-c3cccnc3)nn2)cc1,inhibition,[3],inactive
COc1cc(F)cc(-c2cncc(-n3cc(-c4ccc(C(=O)O)cc4)nn3)c2)c1,inhibition,[3],inactive
O=C(O)c1ccc(-c2cn(-c3cccnc3)nn2)cc1Cl,inhibition,[3],inactive
O=C(O)c1ccc(-c2cn(-c3cnccc3-c3ccccc3)nn2)cc1,inhibition,[4],inactive
same,IC50,[5],52 µM
same,IC50,[1],18 µM
same,IC50,[6],42 µM
same,inhibition,[2],100%
same,inhibition,[7],inactive
O=C(O)c1ccc(-c2cn(-c3ccc(Oc4ccccc4)nc3)nn2)cc1,inhibition,[3],inactive
O=C(O)c1ccc(-c2cn(-c3ccc(Oc4cccnc4)cc3)nn2)cc1,inhibition,[4],inactive
same,IC50,[5],15 µM
same,IC50,[1],19 µM
same,IC50,[6],25 µM
same,inhibition,[2],100%
same,IC50,[9],64 µM
O=C(O)c1ccc(-c2cn(-c3cncc(F)c3)nn2)cc1,inhibition,[3],inactive
OCc1ccc(-c2cn(-c3cccnc3)nn2)cc1,inhibition,[3],inactive
Cc1cc(Oc2ccc(F)cc2)ncc1-n1cc(-c2ccc(C(=O)O)cc2)nn1,IC50,[1],134 µM
same,inhibition,[2],inactive
Cc1ccc2cncc(-n3cc(-c4ccc(C(=O)O)cc4)nn3)c2c1,inhibition,[4],Active
same,IC50,[5],9 µM
same,inhibition,[10],Active
same,IC50,[8],60 µM
same,Activity,[11],Active
same,IC50,[1],8 µM
same,IC50,[6],8 µM
same,inhibition,[2],100%
same,IC50,[9],53 µM
same,inhibition,[12],Active
O=C(O)c1ccc(-c2cn(-c3cncc(-c4cccc(CO)c4)c3)nn2)cc1,IC50,[1],> 250 µM
COc1ccc(-c2cncc(-n3cc(-c4ccc(C(=O)O)cc4)nn3)c2)cc1,inhibition,[3],inactive
Nc1ccc(-c2cn(-c3cccnc3)nn2)cc1,IC50,[1],> 250 µM
COC(=O)c1ccc2cncc(-n3cc(-c4ccc(C(=O)O)cc4)nn3)c2c1,IC50,[1],> 250 µM
O=C(O)c1ccc(-c2cn(Cc3cccnc3)nn2)cc1,IC50,[1],> 250 µM
COc1cccc(-c2cncc(-n3cc(-c4ccc(C(=O)O)cc4)nn3)c2)c1,IC50,[1],110 µM
same,inhibition,[2],inactive
CC(C)Nc1ccc(-n2cc(-c3ccc(C(=O)O)cc3)nn2)cn1,IC50,[1],> 250 µM
COc1ccc(-n2cc(-c3ccc(C(=O)O)cc3)nn2)cn1,IC50,[1],218 µM
same,inhibition,[2],11%
Cc1cc(-c2cccc(CO)c2)ncc1-n1cc(-c2ccc(C(=O)O)cc2)nn1,inhibition,[4],inactive
same,IC50,[5],64 µM
same,IC50,[1],25 µM
same,IC50,[6],63 µM
same,inhibition,[2],100%
same,inhibition,[7],inactive
O=C(O)c1ccc(-c2cn(-c3ccc(O)nc3)nn2)cc1,IC50,[1],214 µM
same,inhibition,[2],75%
Cc1cc(Oc2ccccc2)ncc1-n1cc(-c2ccc(C(=O)O)cc2)nn1,IC50,[1],198 µM
same,inhibition,[2],inactive
Cc1cc(Sc2ccccc2)ncc1-n1cc(-c2ccc(C(=O)O)cc2)nn1,IC50,[1],175 µM
same,inhibition,[2],inactive
Cc1cc(-c2ccc(Cl)cc2)ncc1-n1cc(-c2ccc(C(=O)O)cc2)nn1,IC50,[1],58 µM
same,inhibition,[2],30%
O=C(O)c1ccc(-c2cn(-c3cncc(-c4ccoc4)c3)nn2)cc1,IC50,[1],19 µM
same,inhibition,[2],34%
CCOC(=O)c1ccc(-c2cn(-c3cccnc3)nn2)cc1,inhibition,[3],inactive
Cc1cc(-c2ccccc2O)ncc1-n1cc(-c2ccc(C(=O)O)cc2)nn1,inhibition,[4],inactive
same,IC50,[5],30 µM
same,IC50,[1],21 µM
same,IC50,[6],34 µM
same,inhibition,[2],100%
same,IC50,[9],156 µM
O=C(O)c1ccc(-c2cn(-c3cncc4ccc(Cl)cc34)nn2)cc1,inhibition,[4],inactive
same,IC50,[5],14 µM
same,IC50,[1],17 µM
same,IC50,[6],15 µM
same,inhibition,[2],100%
same,IC50,[9],93 µM
Cc1cncc(-n2cc(-c3ccc(C(=O)O)cc3)nn2)c1,IC50,[1],45 µM
same,inhibition,[2],78%
O=C(O)c1ccc(-c2cn(-c3cncc(-c4ccc(CO)cc4)c3)nn2)cc1,IC50,[1],> 250 µM
